Measured values published in ChEMBL document CHEMBL1151786, “Triphenylmethylamides (TPMAs): Structure-activity relationship of compounds that induce apoptosis in melanoma cells” (Bioorg Med Chem Lett, 2008).
≈ marks a conversion by molar mass, not a printed value. Calls of active or inactive are those of the source. No cut-off for these calls is given here.

Legend:
[1] = system: SK-MEL-5; assay: Growth inhibition of human SK-MEL-5 cells after 72 hrs by SRB assay; assay type: functional, cell-based; conditions: SK-MEL-5, 72 h
In short: (§1)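 Melanoma cells were exposed to a range of compound concentrations for 72 h. Growth inhibition was read as biomass by sulforhodamine B staining. IC50 is the average of three separate occasions, given with standard deviation, from dose–response curves.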

[2] = system: UACC-62; assay: Growth inhibition of human UACC62 cells after 72 hrs by SRB assay; assay type: functional, cell-based; conditions: UACC-62, 72 h; in short: as §1
[3] = system: HL-60; assay: Cell cycle arrest in human HL60 cells assessed as accumulation at G1 phase at 20 uM after 6 hrs by flow cytometry using propidium iodide staining; assay type: functional, cell-based
In short: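 HL-60 cells were treated for 6 h with 20 µM compound or with vehicle alone. They were then stained with propidium iodide and analysed by flow cytometry for the percentage of cells in G0/G1, S and G2/M.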

[4] = system: U-937; assay: Antiproliferative activity against human U937 cells after 72 hrs by SRB assay; assay type: functional, cell-based; conditions: U-937, 72 h
In short: (§2)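 Cancer cell lines were incubated with compound for 72 h. Growth or viability was measured by a method given in the supporting information. IC50 values are averages with standard deviations from three independent experiments.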

[5] = system: HL-60; assay: Antiproliferative activity against human HL60 cells after 72 hrs by SRB assay; assay type: functional, cell-based; conditions: HL-60, 72 h; in short: as §2
[6] = system: PC-12; assay: Antiproliferative activity against rat PC12 cells after 72 hrs by SRB assay; assay type: functional, cell-based; conditions: PC-12, 72 h; in short: as §2
[7] = system: MCF7; assay: Antiproliferative activity against human MCF7 cells after 72 hrs by SRB assay; assay type: functional, cell-based; conditions: MCF7, 72 h; in short: as §2
[8] = system: U-937; assay: Induction of early apoptosis in human U937 cells at 100 uM after 48 hrs by flow cytometry using FITC-conjugated annexin V and propidium iodide staining relative to control; assay type: functional
In short: (§3)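 U-937 cells were exposed for 48 h to 100 µM compound or to vehicle. Cells were stained with FITC-conjugated Annexin V to detect phosphatidylserine externalization and with propidium iodide to test membrane integrity, then quantified by flow cytometry. Quadrants were scored, with Annexin V-positive/propidium iodide-negative taken as early apoptotic.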

[9] = system: U-937; assay: Induction of apoptosis in human U937 cells assessed as nonviable necrotic cells at 100 uM after 48 hrs by flow cytometry using FITC-conjugated annexin V and propidium iodide staining relative to control; assay type: functional; in short: as §3
[10] = system: U-937; assay: Induction of apoptosis in human U937 cells assessed as viable cells at 100 uM after 48 hrs by flow cytometry using FITC-conjugated annexin V and propidium iodide staining relative to control; assay type: functional; conditions: U-937, 48 h, read-out: Activity; in short: as §3
[11] = Aqueous solubility in phosphate-buffered saline at pH 7.4; assay type: physicochemical; conditions: read-out: Stability
[12] = system: U-937; assay: Induction of late apoptosis in human U937 cells at 100 uM after 48 hrs by flow cytometry using FITC-conjugated annexin V and propidium iodide staining relative to control; assay type: functional; in short: as §3

Row | SMILES | IC50 [1] [µM] | IC50 [2] [µM] | further results
1 | O=C(NCCc1ccccc1)C(c1ccccc1)(c1ccccc1)c1ccc(O)cc1 | 8.1 | 13 | –
2 | COC(=O)[C@@H](Cc1ccccc1)NC(=O)C(c1ccccc1)(c1ccccc1)c1cccs1 | 12 | 21 | –
3 | COC(=O)[C@@H](Cc1ccccc1)NC(=O)C1(c2ccccc2)c2ccccc2-c2ccccc21 | 23 | 27 | –
4 | O=C(NCCc1ccccc1)C(c1ccc(O)cc1)(c1ccc(O)cc1)c1ccc(O)cc1 | 36 | 71 | –
5 | O=C(NCCc1ccccc1)C(c1ccccc1)(c1ccc(O)cc1)c1ccc(O)cc1 | 8.6 | 47 | –
6 | O=C(NCCc1ccccc1)C(c1ccccc1)(c1ccccc1)c1ccccc1 | 5.8 | 8.3 | Activity [3]: Active; IC50 [4]: 9.5 µM; IC50 [5]: 7.7 µM; IC50 [6]: 31 µM; IC50 [7]: 7.1 µM
7 | COC(=O)[C@@H](Cc1ccccc1)NC(=O)CCC(c1ccccc1)(c1ccccc1)c1ccccc1 | 2.5 | 40 | IC50 [4]: 6.8 µM; IC50 [5]: 6 µM; IC50 [6]: 74 µM; IC50 [7]: 6.1 µM
8 | COc1ccc(C(C(=O)NCCc2ccccc2)(c2ccccc2)c2ccccc2)cc1 | 29 | 13 | Activity [3]: Active
9 | COC(=O)[C@@H](Cc1ccccc1)NC(=O)CC(c1ccccc1)(c1ccccc1)c1ccccc1 | 5.1 | > 100 | –
10 | COc1ccc(C(C(=O)NCCc2ccccc2)(c2ccccc2)c2ccc(OC)cc2)cc1 | 14 | 20 | Activity [3]: Active
11 | COC(=O)[C@@H](Cc1ccccc1)NC(=O)C(c1ccc(OC)cc1)(c1ccc(OC)cc1)c1ccc(OC)cc1 | 49 | > 100 | –
12 | O=C(NCCc1ccccc1)C(c1ccccc1)(c1ccccc1)c1ccc(O)c(O)c1 | 4.2 | 2.1 | Activity [8]: 23.17%; Activity [3]: Active; Activity [9]: 12.79%; IC50 [4]: 5.9 µM; viability at 100 µM [10]: 5.48%; solubility [11]: 80 µM (≈ 33.9 µg/mL); IC50 [5]: 6.2 µM; Activity [12]: 58.56%; IC50 [6]: 85 µM; IC50 [7]: 8.1 µM
13 | COC(=O)[C@@H](Cc1ccccc1)NC(=O)C(c1ccccc1)(c1ccc(O)cc1)c1ccc(O)cc1 | 6.7 | 20 | –
14 | COC(=O)[C@@H](Cc1ccccc1)NC(=O)C(c1ccccc1)(c1ccccc1)c1ccc(OC)cc1 | 6.1 | 27 | –
15 | O=C(CCCC(c1ccccc1)(c1ccccc1)c1ccccc1)NCCc1ccccc1 | 5.4 | 26 | Activity [3]: Active
16 | COC(=O)[C@@H](Cc1ccccc1)NC(=O)C(c1ccccc1)(c1ccccc1)c1ccccc1 | 5.7 | 14 | Activity [3]: Active; IC50 [4]: 7.2 µM; solubility [11]: 20 µM (≈ 8.99 µg/mL); IC50 [5]: 7.3 µM; IC50 [6]: 16 µM; IC50 [7]: 8 µM
17 | O=C(CCC(c1ccccc1)(c1ccccc1)c1ccccc1)NCCc1ccccc1 | 5.5 | 50 | –
18 | COC(=O)[C@@H](Cc1ccccc1)NC(=O)CCCC(c1ccccc1)(c1ccccc1)c1ccccc1 | 5.8 | 45 | –
19 | COC(=O)[C@@H](Cc1ccccc1)NC(=O)C(c1ccc(O)cc1)(c1ccc(O)cc1)c1ccc(O)cc1 | 13 | 27 | –
20 | O=C(CC(c1ccccc1)(c1ccccc1)c1ccccc1)NCCc1ccccc1 | 17 | 50 | –
21 | COC(=O)[C@@H](Cc1ccccc1)NC(=O)C(c1ccccc1)(c1ccccc1)c1ccc(O)cc1 | 8.1 | 21 | –
22 | O=C(NCCc1ccccc1)C(c1ccccc1)(c1ccccc1)c1cccs1 | 9 | 13 | –
23 | O=C(NCCc1ccccc1)C1(c2ccccc2)c2ccccc2-c2ccccc21 | 20 | 20 | –
24 | COc1ccc(C(C(=O)NCCc2ccccc2)(c2ccc(OC)cc2)c2ccc(OC)cc2)cc1 | 20 | > 100 | –
25 | COC(=O)[C@@H](Cc1ccccc1)NC(=O)C(c1ccccc1)(c1ccc(OC)cc1)c1ccc(OC)cc1 | 24 | > 100 | –
